eIF4H inh = human eIF4H binding inhibitors, primary screen, translation initiation inhibitor project, biochemical, uHTS, fluorescence polarization. eIF4H fluorescence polarization binding assay. inhibition, % at 35 µM. actives 0.94% (n = 290,000);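 further: calls also rest on retests at 20 µM and on dose response follow-up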
PABP FP inh = PABP poly(A) RNA binding inhibitors, primary screen, biochemical, fluorescence polarization, uHTS; actives 1% (n = 290,000); Polyadenylate-binding protein 1 (Homo sapiens), P11940; inhibition, % at 35 µM; AID 2014, 2009;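 further: calls also rest on retests at 20 µM and on dose response follow-up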
SKN-1 inh = suppressors of acrylamide-induced Pgst-4::GFP reporter in worms, primary screen, SKN-1 inhibitor project, whole organism, uHTS, GFP/RFP fluorescence ratio, strain VP596; C. elegans VP596 Pgst-4::GFP/RFP ratio, 24 h; inhibition, % at 21.8 µM; actives 0.49% (n = 360,000); AID 624304, 2012;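 active means interference check ratio from 0.5 to 1.5 plus GFP to RFP signal ratio inhibition reaching or exceeding a fixed threshold, cut at about 30% in these data, passing the limit was not always enough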
PABP1 MLLE inh = inhibitors of PABP1 MLLE–PAM2 peptide binding, primary screen, biochemical, fluorescence polarization, FITC-PAM2, GST-MLLE; inhibition, % at 20 µM; Polyadenylate-binding protein 1 (Homo sapiens), P11940; actives 0.36% (n = 360,000); in the data active means inhibition above about 35%, passing the limit was not always enough;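 further: plate controls were DMSO wells with GST-MLLE for no effect and wells lacking GST-MLLE protein for full effect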
MT1-MMP act inh = blockers of MT1-MMP proenzyme processing, primary screen, HT1080 RFP-PRO-GFP cells, GFP/RFP fluorescence | AID 651647, 2012 | Matrix metalloproteinase-14 (Homo sapiens), P50281 | actives 0.061% (n = 360,000) | GFP/RFP ratio fluorescence, overnight; percent of plate control window, DMSO zero | GFP/RFP ratio change, % at 20 µM;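 active means GFP/RFP ratio change of at least 30% with cell ATP level not reduced by more than half and red fluorescence within 50% of control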
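Test system: HT1080 cells expressing an RFP-PRO-GFP fluorescent reporter construct / Compound dosing: single-point 20 µM compound, 1% DMSO / Schedule: cells overnight before dosing, compound overnight, 37 °C, 5% CO2 / Evaluation: GFP/RFP fluorescence ratio / Control set: DMSO and RFP-L50D-GFP cell wells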
The depositor's hits bear a star; u = inconclusive; x = no result given; + = active, no number. Compounds with a hit are over-represented: about 1.7% of the library has one in this group of screens. Unless noted, how the calls were made is not given here.

SMILES	eIF4H inh	PABP FP inh	SKN-1 inh	PABP1 MLLE inh	MT1-MMP act inh
COc1cccc(-c2nnc(-c3ccco3)o2)c1	1.9	2.9	11.8	1.4	-0.3
Nc1nnc(Cc2cccc(Br)c2)s1	18.6	26.4	14.4	-1.9	1.7
O=c1[nH]c(CN2CCCCC2)ccc1O	x	x	22.3	45.0*	-5.6
CCc1nnc(NC(=O)CC(C)c2ccccc2)s1 (stereo not given)	3.0	5.5	35.7*	2.7	-7.9
Cn1cnnc1SCC(=O)NNC(=O)c1ccc([N+](=O)[O-])cc1	x	x	8.9	0.8	3.7
CN1CCC(=O)N(CCOc2ccccc2)CC1	-10.8	-16.5	-3.1	-0.7	-0.8
CC(Oc1ccc(Cl)cc1Cl)C(=O)Nc1ccc(O)cc1 (stereo not given)	2.6*	58.6	-3.5	10.4	0.9
COc1c2c(c(OC)c3c1c(=O)c1ccccc1n3C)OCO2	x	x	7.6	19.0	-6.0
COc1ccc(NS(=O)(=O)c2cccc(C(=O)NNC(=O)c3ccc(C)o3)c2)cc1	x	x	11.1	-6.3	4.7
COc1ccccc1-n1cc(-c2ccc(C)cc2)[nH]c1=S	-1.3	-1.6	23.6	19.2	-2.0
OC[C@@H]1CN(Cc2ccc(-c3ccccc3)cc2)C[C@H](n2cnc3c(N4CCOCC4)ncnc32)O1	x	x	10.9	1.5	-1.8
Cc1cc(=O)cc(C)n1-c1ccc(F)cc1F	77.4	18.4*	2.7	1.5	-4.4
Cc1occc1C(=O)N(Cc1nc(-c2ccccc2)no1)C(C)C	-4.5	-6.2	-2.0	9.8	-0.1
O=C(/C=C/c1ccco1)NC1=NCCS1	u	+	9.8	34.9	-4.0
C=CCOn1c(=O)c(-c2ccccc2)[n+]([O-])c2ccccc21	5.1	8.8	-6.3	-13.8	1.8
CCc1ccccc1N(C(C)=O)c1nc(CCl)cs1	+	71.2	-1.8	22.6	-5.1
COn1c(-c2ccc(Cl)cc2)nc2ccc(Cl)cc21	-0.5	-8.2	87.4*	-3.7	1.9
COc1ccccc1CN(C)C(=O)CSCC(=O)Nc1ccccc1F	x	x	16.3	0.7	-1.6
CCOc1ccc(N2CC(C(=O)NCC(=O)Nc3ccc(F)c(F)c3F)CC2=O)cc1 (stereo not given)	x	x	-10.0	-0.7	1.4
OCC1OC(n2ccc3c(SCc4ccccc4)ncnc32)C(O)C1O (stereo not given)	x	x	8.8	-4.2	-6.5
Cc1cc2c(N)cccc2nn1	96.2*	87.5*	33.2	13.8	17.7
COc1cc(C(=O)N=c2sccn2C)c([N+](=O)[O-])cc1OC	-9.6	2.8	14.3	-47.9	1.4
Cc1cccc(C)c1NC(=O)CN(C)C(=O)CC1CC2CCC1C2 (stereo not given)	x	x	9.9	-29.8	4.2
Cc1nc(NC(=O)C2CC3CCCC(C2)C3=O)sc1C (stereo not given)	-7.7	-10.9	32.9*	3.4	1.4
COc1ccccc1NC(=O)C1=C(C)NC(=O)NC1c1cc(C)cs1 (stereo not given)	0.6	55.5*	7.1	-3.2	-2.8
SMILES	eIF4H inh	PABP FP inh	SKN-1 inh	PABP1 MLLE inh	MT1-MMP act inh
Cc1cc(SCNC(=O)c2ccccc2)nc(C(C)C)n1	-7.2	-6.0	-5.8	41.2*	2.1
O=C(O)CC1(CC(=O)Nc2ccc(Oc3cccc(C(F)(F)F)c3)nc2)CCCC1	3.5	2.8	-10.5	-3.8	3.8
O=C(NCc1ccccc1)C1c2ccccc2OCC(=O)N1Cc1ccc2c(c1)OCO2 (stereo not given)	x	x	9.7	x	5.5
NNc1nc2sc3c(c2c(=O)n1Cc1ccccc1)CCC3	64.3*	14.6*	20.8	-54.3	3.2
O=C(Cc1ccsc1)NCC(=O)Nc1ccccc1Br	x	x	0.7	-10.0	0.4
CC1CCN(c2ccccc2NC(=S)NC(=O)c2ccc(-c3cccc([N+](=O)[O-])c3)o2)CC1	25.0	18.0	28.1	42.3*	-4.3
COCc1cc(C)nc(SCC(=O)Nc2ccc3[nH]c(=O)[nH]c3c2)c1C#N	6.4	15.1	7.3	-3.7	5.7
O=C(CN1CCN(S(=O)(=O)N2CCCCC2)CC1)Nc1cc(Cl)cc(Cl)c1	-10.2	-3.7	36.9*	8.0	3.1
O=C(Nc1nc2c(Cl)ccc(Cl)c2s1)C1CC1	1.4	-1.6	15.1	13.5	-13.2
CC(C)CN1CCN(C(=O)CCc2nnc(Cc3c[nH]c4ccccc34)o2)[C@@H](C)C1=O	1.9	-9.5	26.8	-1.5	-2.3
N/C(=N\OC(=O)c1ccco1)c1ccc(Br)cc1	-1.4	-8.3	50.2*	2.8	1.5
Cc1cccnc1NC(=S)NC(=O)c1oc2ccccc2c1C	2.7	0.5	3.5	40.2*	-0.9
C=CCn1c(NC(=O)c2ccco2)c(S(=O)(=O)c2ccccc2)c2nc3ccccc3nc21	61.8*	64.1*	x	x	x
Cc1ccc(Cn2nc(C)c(C(=O)NCC(c3cccs3)N3CCOCC3)c2Cl)cc1 (stereo not given)	x	x	-0.4	0.2	5.2
O=c1cc(-c2ccccc2)[nH]c2[nH]n(-c3ccccc3)c(=O)c12	-2.6	7.8	-12.1	10.6	8.1
O=C(CN1CCCC1)Nc1c(Cl)cccc1Cl	-0.4	6.4	-0.3	-5.1	-2.1
CCOc1ccc(NC(=O)Nc2ccc(Br)cn2)cc1	-4.3	1.4	19.3	6.9	1.8
O=C1CC(C(=O)NC2CCCCC2)C(c2ccccc2)O1 (stereo not given)	-5.0	4.6	-0.8	-3.9	1.8
FCCCOc1ccc(-c2ccnc(-c3ccccc3)n2)cc1	3.8	2.9	57.0*	5.7	8.9
C=CCC1(CC=C)CCCN1Cc1nc(COc2ccccc2)no1	59.3*	5.7	2.0	-30.6	-8.7
CN(C)c1ccc(C=c2c3ccccc3n3c2cc(-c2ccc(Cl)cc2)[n+]3C)cc1	x	x	59.1	-94.9	46.3
Cc1cc(NC(=O)/C=C/c2ccco2)ccc1NC(=O)c1ccccc1	-8.2	-5.7	15.0	2.8	1.4
CCCNC(=O)C[C@@H]1C[C@H]2c3cc(NC(=O)c4ccc5c(c4)OCO5)ccc3O[C@H]2[C@@H](CO)O1	x	x	-6.6	15.8	0.3

Assay outcomes (PubChem)
